Assays:
[1] = Cytotoxicity against human OVCAR4 cells assessed as cell growth at 10 uM after 48 hrs by SRB assay; format: functional; conditions: OVCAR-4, 48 h, read-out: Activity
Procedure, shortened: (§1)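 First stage of the NCI 60 human tumour cell line screen: a single dose is tested against every line. Cell growth is read as cellular protein by sulforhodamine B colorimetry after 48 h of drug exposure, with reference to a time-zero control and to untreated plates.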

A498 = test: Cytotoxicity against human A498 cells assessed as cell growth at 10 uM after 48 hrs by SRB assay; format: functional; conditions: A498, 48 h, read-out: Activity
SN12C = test: Cytotoxicity against human SN12C cells assessed as cell growth at 10 uM after 48 hrs by SRB assay; format: functional; conditions: read-out: Activity; procedure, shortened: as §1
SF-539 = test: Cytotoxicity against human SF539 cells assessed as cell growth at 10 uM after 48 hrs by SRB assay; format: functional; conditions: SF-539, 48 h, read-out: Activity; procedure, shortened: as §1
PC-3 = test: Cytotoxicity against human PC3 cells assessed as cell growth at 10 uM after 48 hrs by SRB assay; format: functional; conditions: PC-3, 48 h, read-out: Activity; procedure, shortened: as §1
MDA-MB-435 = test: Cytotoxicity against human MDA-MB-435 cells assessed as cell growth at 10 uM after 48 hrs by SRB assay; format: functional; conditions: MDA-MB-435, 48 h, read-out: Activity; procedure, shortened: as §1
SK-MEL-28 = test: Cytotoxicity against human SK-MEL-28 cells assessed as cell growth at 10 uM after 48 hrs by SRB assay; format: functional; conditions: SK-MEL-28, 48 h, read-out: Activity; procedure, shortened: as §1
[2] = Cytotoxicity against human NCI-ADR-RES cells assessed as cell growth at 10 uM after 48 hrs by SRB assay; format: functional; conditions: read-out: Activity; procedure, shortened: as §1
[3] = Cytotoxicity against human H1299 cells assessed as cell viability at 10 uM after 48 hrs by MTT assay; format: functional; conditions: NCI-H1299, 48 h, read-out: Activity
Procedure, shortened: (§2)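 About 2×10³ H1299 cells per well were grown for 24 h at 37 °C in 5% CO2. Compound was dissolved in DMSO immediately before use, diluted in complete medium and left on cells for 48 h. MTT was then added for 4 h at 37 °C, followed by SDS/DMF lysis buffer for 16 h at 37 °C. Absorbance was read at 550 nm.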

HCT-15 = test: Cytotoxicity against human HCT15 cells assessed as cell growth at 10 uM after 48 hrs by SRB assay; format: functional; conditions: HCT-15, 48 h, read-out: Activity
[4] = Cytotoxicity against human UACC257 cells assessed as cell growth at 10 uM after 48 hrs by SRB assay; format: functional; conditions: UACC-257, 48 h, read-out: Activity
Procedure, shortened: (§3)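 First stage of the NCI 60 human tumour cell line screen, with each compound tested at a single dose of 10. Cellular protein measured by sulforhodamine B colorimetry after 48 h drug exposure. Growth is calculated against a time-zero cell control and against plates not exposed to drug.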

[5] = target: Telomerase reverse transcriptase (Homo sapiens) (UniProt O14746); test: Inhibition of human tert transcriptional activity assessed as SEAP activity at 1 uM after 24 hrs by SEAP reporter assay; parameters: scale not given: the % may be the effect or the level left
Telomerase reverse transcriptase (Homo sapiens), sequence (O14746 whole entry): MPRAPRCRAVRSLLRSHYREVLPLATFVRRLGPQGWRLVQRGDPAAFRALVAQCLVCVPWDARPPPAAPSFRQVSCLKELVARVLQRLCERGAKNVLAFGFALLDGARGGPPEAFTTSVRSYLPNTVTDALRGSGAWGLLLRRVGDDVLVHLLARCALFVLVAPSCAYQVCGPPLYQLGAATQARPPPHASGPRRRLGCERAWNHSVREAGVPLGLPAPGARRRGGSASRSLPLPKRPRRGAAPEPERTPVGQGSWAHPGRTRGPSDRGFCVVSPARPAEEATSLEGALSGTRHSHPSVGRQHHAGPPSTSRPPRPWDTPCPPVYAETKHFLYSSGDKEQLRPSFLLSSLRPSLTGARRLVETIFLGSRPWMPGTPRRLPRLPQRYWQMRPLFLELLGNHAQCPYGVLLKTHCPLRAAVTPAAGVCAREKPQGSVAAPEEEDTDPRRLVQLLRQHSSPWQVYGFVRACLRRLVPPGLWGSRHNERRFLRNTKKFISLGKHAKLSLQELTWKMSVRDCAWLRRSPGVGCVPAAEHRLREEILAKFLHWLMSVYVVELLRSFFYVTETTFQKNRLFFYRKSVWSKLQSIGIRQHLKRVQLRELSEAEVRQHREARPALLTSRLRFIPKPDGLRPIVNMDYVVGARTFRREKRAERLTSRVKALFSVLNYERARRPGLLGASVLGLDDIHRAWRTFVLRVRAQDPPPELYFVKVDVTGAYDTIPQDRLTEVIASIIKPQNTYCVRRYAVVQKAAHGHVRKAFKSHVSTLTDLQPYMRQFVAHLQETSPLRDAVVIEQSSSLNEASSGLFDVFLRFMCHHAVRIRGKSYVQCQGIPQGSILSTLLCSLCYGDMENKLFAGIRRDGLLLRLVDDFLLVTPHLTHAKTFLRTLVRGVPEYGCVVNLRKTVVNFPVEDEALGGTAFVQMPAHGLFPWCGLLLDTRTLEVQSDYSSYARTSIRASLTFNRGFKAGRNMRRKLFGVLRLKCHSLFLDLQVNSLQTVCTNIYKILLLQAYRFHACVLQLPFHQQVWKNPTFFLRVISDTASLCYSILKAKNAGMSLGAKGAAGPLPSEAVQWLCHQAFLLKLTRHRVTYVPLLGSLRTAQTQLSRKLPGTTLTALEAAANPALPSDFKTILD
Procedure, shortened: (§4)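 Reporter assay for hTERT transcriptional activity using secreted alkaline phosphatase. About 2 × 10³ cells per well were grown for 24 h at 37 °C, then given fresh medium. Buffer was added to the medium: 2 M diethanolamine, 1 mM MgCl2 and 20 mM L-homoarginine. p-Nitrophenyl phosphate was added to 12 mM final. The rate of absorbance increase was read at 405 nm.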

COLO 205 = test: Cytotoxicity against human COLO205 cells assessed as cell growth at 10 uM after 48 hrs by SRB assay; format: functional; conditions: COLO 205, 48 h, read-out: Activity
NCI-H522 = test: Cytotoxicity against human NCI-H522 cells assessed as cell growth at 10 uM after 48 hrs by SRB assay; format: functional; conditions: NCI-H522, 48 h, read-out: Activity; procedure, shortened: as §1
NCI-H460 = test: Cytotoxicity against human NCI-H460 cells assessed as cell growth at 10 uM after 48 hrs by SRB assay; format: functional; conditions: NCI-H460, 48 h, read-out: Activity; procedure, shortened: as §1
U-251 = test: Cytotoxicity against human U251 cells assessed as cell growth at 10 uM after 48 hrs by SRB assay; format: functional; conditions: U-251, 48 h, read-out: Activity; procedure, shortened: as §3
CCRF-CEM = test: Cytotoxicity against human CCRF-CEM cells assessed as cell growth at 10 uM after 48 hrs by SRB assay; format: functional; conditions: read-out: Activity
RXF 393 = test: Cytotoxicity against human RXF393 cells assessed as cell growth at 10 uM after 48 hrs by SRB assay; format: functional; conditions: RXF 393, 48 h, read-out: Activity; procedure, shortened: as §1
[6] = Cytotoxicity against human H1299 cells assessed as cell viability at 100 uM after 48 hrs by MTT assay; format: functional; conditions: NCI-H1299, 48 h, read-out: Activity; procedure, shortened: as §2
HCC 2998 = test: Cytotoxicity against human HCC2998 cells assessed as cell growth at 10 uM after 48 hrs by SRB assay; format: functional; conditions: HCC 2998, 48 h, read-out: Activity
HOP-92 = test: Cytotoxicity against human HOP92 cells assessed as cell growth at 10 uM after 48 hrs by SRB assay; format: functional; conditions: HOP-92, 48 h, read-out: Activity
Procedure, shortened: (§5)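 NCI 60-cell-line screen, first stage: compound at a single dose of […] (unit as printed) for 48 h. Cellular protein was measured by sulforhodamine B colorimetry. Growth was determined using a time-zero cell control and plates not exposed to drug.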

TK-10 = test: Cytotoxicity against human TK10 cells assessed as cell growth at 10 uM after 48 hrs by SRB assay; format: functional; conditions: TK-10, 48 h, read-out: Activity; procedure, shortened: as §3
LOX IMVI = test: Cytotoxicity against human LOXIMVI cells assessed as cell growth at 10 uM after 48 hrs by SRB assay; format: functional; conditions: read-out: Activity; procedure, shortened: as §5
NCI-H322M = test: Cytotoxicity against human NCI-H322M cells assessed as cell growth at 10 uM after 48 hrs by SRB assay; format: functional; conditions: read-out: Activity; procedure, shortened: as §1
T47D = test: Cytotoxicity against human T47D cells assessed as cell growth at 10 uM after 48 hrs by SRB assay; format: functional; conditions: read-out: Activity; procedure, shortened: as §3
[7] = Cytotoxicity against human OVCAR5 cells assessed as cell growth at 10 uM after 48 hrs by SRB assay; format: functional; conditions: OVCAR-5, 48 h, read-out: Activity; procedure, shortened: as §1
SK-OV-3 = test: Cytotoxicity against human SKOV3 cells assessed as cell growth at 10 uM after 48 hrs by SRB assay; format: functional; conditions: SK-OV-3, 48 h, read-out: Activity; procedure, shortened: as §1
[8] = target: Telomerase reverse transcriptase (Homo sapiens) (UniProt O14746); test: Inhibition of human tert transcriptional activity assessed as SEAP activity at 10 uM after 24 hrs by SEAP reporter assay; parameters: scale not given: the % may be the effect or the level left; procedure, shortened: as §4
HCT-116 = test: Cytotoxicity against human HCT116 cells assessed as growth inhibition after 48 hrs by SRB assay; format: functional
Procedure, shortened: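 NCI 60-cell-line five-dose screen at […]. Drug exposure was 48 h, followed by sulforhodamine B protein staining. GI50, TGI and LC50 were calculated against a time-zero control and untreated plates, with dose–response curves plotted from log10 concentration.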

Row | SMILES | growth at 10 µM [1] [%] | growth at 10 µM (A498) [%] | growth at 10 µM (SN12C) [%] | growth at 10 µM (SF-539) [%] | growth at 10 µM (PC-3) [%] | growth at 10 µM (MDA-MB-435) [%] | growth at 10 µM (SK-MEL-28) [%] | growth at 10 µM [2] [%] | viability at 10 µM [3] [%] | growth at 10 µM (HCT-15) [%] | growth at 10 µM [4] [%] | Activity [5] [%] | growth at 10 µM (COLO 205) [%] | growth at 10 µM (NCI-H522) [%] | growth at 10 µM (NCI-H460) [%] | growth at 10 µM (U-251) [%] | growth at 10 µM (CCRF-CEM) [%] | growth at 10 µM (RXF 393) [%] | viability at 100 µM [6] [%] | growth at 10 µM (HCC 2998) [%] | further results
1 | O=C1c2ccccc2C(=O)c2c1ccc1[nH]c(=S)[nH]c21 | 91.6 | 94.3 | 88 | 91.3 | 78.8 | 114 | 118 | 110 | 99 | 83.8 | 105 | 97 | 104 | 96.1 | 98.6 | 88.8 | 61.9 | 142 | 54 | 114 | growth at 10 µM (HOP-92): 65.5%; growth at 10 µM (TK-10): 112%; growth at 10 µM (LOX IMVI): 84%; growth at 10 µM (NCI-H322M): 96.3%; growth at 10 µM (T47D): 81.9%; growth at 10 µM [7]: 129%; growth at 10 µM (SK-OV-3): 103%; Activity [8]: 100%
2 | CN(C)CCCSc1nc2ccc3c(c2[nH]1)C(=O)c1ccccc1C3=O | 29.7 | 76.2 | 37.7 | 57.5 | 36.7 | 72.2 | 102 | 54.3 | 79 | 36.3 | 114 | 100 | 62 | 69.3 | 23.2 | 74.1 | 8.49 | 38.4 | 22 | 72.7 | growth inhibition (GI) (HCT-116): Dose-dependent effect; GI50 (HCT-116; HCT-116, 48 h): 1.85 µM; TGI (HCT-116; HCT-116, 48 h): 8.75 µM; growth at 10 µM (HOP-92): 16%; growth at 10 µM (TK-10): 31.7%; growth at 10 µM (LOX IMVI): 28.6%; growth at 10 µM (NCI-H322M): 70.8%; growth at 10 µM (T47D): 45.8%; growth at 10 µM [7]: 87.9%; growth at 10 µM (SK-OV-3): 32.4%; Activity [8]: 86%
3 | CCSc1nc2ccc3c(c2[nH]1)C(=O)c1ccccc1C3=O | 55 | 75.5 | 67.9 | 58.6 | 53.8 | 68.4 | 97.7 | 85.7 | 127 | 32.3 | 112 | 100 | 71.8 | 78.6 | 38.8 | 65 | 36.9 | 99.9 | 73 | 89.4 | growth inhibition (GI) (HCT-116): Dose-dependent effect; GI50 (HCT-116; HCT-116, 48 h): 5.59 µM; LC50 (HCT-116; HCT-116, 48 h): > 100 µM; TGI (HCT-116; HCT-116, 48 h): > 100 µM; growth at 10 µM (HOP-92): 75.3%; growth at 10 µM (TK-10): 74.1%; growth at 10 µM (LOX IMVI): 36.7%; growth at 10 µM (NCI-H322M): 33.4%; growth at 10 µM (T47D): 30.8%; growth at 10 µM [7]: 85.4%; growth at 10 µM (SK-OV-3): 24.7%; Activity [8]: 90%
4 | O=C1c2ccccc2C(=O)c2c1ccc1nc3n(c21)CCS3 | 89.3 | 73.7 | 74.9 | 74.1 | 93.9 | 83.1 | 109 | 84.1 | 128 | 57.1 | 80.6 | 107 | 95.2 | 80.6 | 59.5 | 72.5 | 66.8 | 46.5 | 99 | 94.8 | growth at 10 µM (HOP-92): 88.7%; growth at 10 µM (TK-10): 58.8%; growth at 10 µM (LOX IMVI): 65.9%; growth at 10 µM (NCI-H322M): 72.1%; growth at 10 µM (T47D): 73.1%; growth at 10 µM [7]: 105%; growth at 10 µM (SK-OV-3): 87.4%; Activity [8]: 53%

From ChEMBL document CHEMBL3120102, “Structure-based design, synthesis and biological evaluation of novel anthra[1,2-d]imidazole-6,11-dione homologues as potential antitumor agents” (2013)
